Activity calls are given as the source filed them. The calls are words filed in the database; no cut-off is given here. Bounds are passed on as bounds.

Test [1] concerns HeLa. Nature of the test: Antiproliferative activity against human HeLa cells after 48 hrs by MTT assay. It is filed as functional, cell-based. In outline: (§1)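 Cells seeded at 5000 per well and left overnight, then exposed to increasing concentrations (0-50 μM) for 48 h. […] HL-60/MX2 is a mitoxantrone-selected HL-60 derivative with reduced Topo IIα/β.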
For test [2], the target named is DNA topoisomerase 2-alpha (Homo sapiens, UniProt P11388). Briefly: Inhibition of purified human topoisomerase 2-mediated relaxation of supercoiled pBR322 DNA at 50 uM incubated for 30 mins by agarose gel electrophoresis. In outline:
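Reactions contained 0.2 μg supercoiled pBR322 in 50 mM Tris-HCl pH 8.0, 150 mM NaCl, 10 mM MgCl2, 0.5 mM DTT, 30 μg/ml BSA, normally 2 mM ATP (1, 2 or 4 mM in ATP-competition runs). Started with 1 U human Topo II, 30 min at 37 °C, stopped with sarcosyl buffer, run on 1% agarose 1.5 h at 75 V, gel-stained and imaged under UV.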

The nature of test [3]: Antiproliferative activity against human HL60 cells after 48 hrs by MTT assay. It counts as functional, cell-based. The following applies: HL-60, 48 h. An outline of the steps: as §1
In test [4] the test system is HEK293. Nature of the test: Cytotoxicity against HEK293 cells after 48 hrs by MTT assay. It is filed as cell-based. The following applies: Homo sapiens, HEK293, 48 h.
The test system of test [5] is HL-60. Briefly: Resistance index, ratio of IC50 for human HL60/MX2 cells to IC50 for HL60 cells. It is filed as functional. An outline of the steps:
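Resistance index calculated as MTT-derived IC50 (48 h exposure, 0-50 μM, A570 readout) in HL-60/MX2 divided by IC50 in parental HL-60.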

Test [6] deals with Raji. Nature of the test: Antiproliferative activity against human Raji cells after 48 hrs by MTT assay. It counts as functional, cell-based. An outline of the steps:
as §1

Test [7] has as its system A549. Nature of the test: Antiproliferative activity against human A549 cells after 48 hrs by MTT assay. It counts as functional, cell-based. The following applies: A549, 48 h. In outline: as §1
A short description of test [8]: Antiproliferative activity against human MDA-MB-201 cells after 48 hrs by MTT assay. It counts as functional, cell-based. In outline:
as §1

Test [9] is described as follows: Antiproliferative activity against human HL60/MX2 cells after 48 hrs by MTT assay. It counts as functional, cell-based. As to conditions: HL60/MX2, 48 h. An outline of the steps: as §1
For test [10], the system named is K562. Briefly: Antiproliferative activity against human K562 cells after 48 hrs by MTT assay. It counts as functional, cell-based. As to conditions: K562, 48 h. In outline: as §1
The target in test [11] is T1, DNA topoisomerase 1 (Homo sapiens) (UniProt P11387).
T1 sequence (whole entry): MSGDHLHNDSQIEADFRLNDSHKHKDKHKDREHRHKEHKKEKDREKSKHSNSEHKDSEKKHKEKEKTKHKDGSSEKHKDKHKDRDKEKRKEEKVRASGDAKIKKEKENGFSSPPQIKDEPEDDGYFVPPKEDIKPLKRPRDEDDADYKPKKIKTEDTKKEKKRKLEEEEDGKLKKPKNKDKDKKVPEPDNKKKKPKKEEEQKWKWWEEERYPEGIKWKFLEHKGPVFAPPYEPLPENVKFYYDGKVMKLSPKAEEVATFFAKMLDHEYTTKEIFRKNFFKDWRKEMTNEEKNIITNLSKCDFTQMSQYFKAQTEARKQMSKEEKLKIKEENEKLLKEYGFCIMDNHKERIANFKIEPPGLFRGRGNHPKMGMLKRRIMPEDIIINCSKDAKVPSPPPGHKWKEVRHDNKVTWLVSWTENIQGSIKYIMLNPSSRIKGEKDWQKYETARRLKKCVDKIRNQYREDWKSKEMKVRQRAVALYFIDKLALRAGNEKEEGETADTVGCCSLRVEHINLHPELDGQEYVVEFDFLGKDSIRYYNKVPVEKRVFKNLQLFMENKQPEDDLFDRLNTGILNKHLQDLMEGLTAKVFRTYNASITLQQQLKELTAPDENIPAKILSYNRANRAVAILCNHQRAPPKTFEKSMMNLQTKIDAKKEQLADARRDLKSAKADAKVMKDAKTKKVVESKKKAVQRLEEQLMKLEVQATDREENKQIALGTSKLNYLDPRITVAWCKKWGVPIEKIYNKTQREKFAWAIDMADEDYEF
Briefly: Inhibition of recombinant human topoisomerase 1-mediated relaxation of supercoiled pBR322 DNA at 50 uM incubated for 30 mins by agarose gel electrophoresis. In outline:
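Supercoiled pBR322 relaxed by Topo I with compound, incubated 30 min at 37 °C, stopped with 1% SDS dye, run on 1% agarose 1 h at 90 V in TAE, stained and imaged under UV; camptothecin as reference.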

Sequence of DNA topoisomerase 2-alpha (P11388 whole entry): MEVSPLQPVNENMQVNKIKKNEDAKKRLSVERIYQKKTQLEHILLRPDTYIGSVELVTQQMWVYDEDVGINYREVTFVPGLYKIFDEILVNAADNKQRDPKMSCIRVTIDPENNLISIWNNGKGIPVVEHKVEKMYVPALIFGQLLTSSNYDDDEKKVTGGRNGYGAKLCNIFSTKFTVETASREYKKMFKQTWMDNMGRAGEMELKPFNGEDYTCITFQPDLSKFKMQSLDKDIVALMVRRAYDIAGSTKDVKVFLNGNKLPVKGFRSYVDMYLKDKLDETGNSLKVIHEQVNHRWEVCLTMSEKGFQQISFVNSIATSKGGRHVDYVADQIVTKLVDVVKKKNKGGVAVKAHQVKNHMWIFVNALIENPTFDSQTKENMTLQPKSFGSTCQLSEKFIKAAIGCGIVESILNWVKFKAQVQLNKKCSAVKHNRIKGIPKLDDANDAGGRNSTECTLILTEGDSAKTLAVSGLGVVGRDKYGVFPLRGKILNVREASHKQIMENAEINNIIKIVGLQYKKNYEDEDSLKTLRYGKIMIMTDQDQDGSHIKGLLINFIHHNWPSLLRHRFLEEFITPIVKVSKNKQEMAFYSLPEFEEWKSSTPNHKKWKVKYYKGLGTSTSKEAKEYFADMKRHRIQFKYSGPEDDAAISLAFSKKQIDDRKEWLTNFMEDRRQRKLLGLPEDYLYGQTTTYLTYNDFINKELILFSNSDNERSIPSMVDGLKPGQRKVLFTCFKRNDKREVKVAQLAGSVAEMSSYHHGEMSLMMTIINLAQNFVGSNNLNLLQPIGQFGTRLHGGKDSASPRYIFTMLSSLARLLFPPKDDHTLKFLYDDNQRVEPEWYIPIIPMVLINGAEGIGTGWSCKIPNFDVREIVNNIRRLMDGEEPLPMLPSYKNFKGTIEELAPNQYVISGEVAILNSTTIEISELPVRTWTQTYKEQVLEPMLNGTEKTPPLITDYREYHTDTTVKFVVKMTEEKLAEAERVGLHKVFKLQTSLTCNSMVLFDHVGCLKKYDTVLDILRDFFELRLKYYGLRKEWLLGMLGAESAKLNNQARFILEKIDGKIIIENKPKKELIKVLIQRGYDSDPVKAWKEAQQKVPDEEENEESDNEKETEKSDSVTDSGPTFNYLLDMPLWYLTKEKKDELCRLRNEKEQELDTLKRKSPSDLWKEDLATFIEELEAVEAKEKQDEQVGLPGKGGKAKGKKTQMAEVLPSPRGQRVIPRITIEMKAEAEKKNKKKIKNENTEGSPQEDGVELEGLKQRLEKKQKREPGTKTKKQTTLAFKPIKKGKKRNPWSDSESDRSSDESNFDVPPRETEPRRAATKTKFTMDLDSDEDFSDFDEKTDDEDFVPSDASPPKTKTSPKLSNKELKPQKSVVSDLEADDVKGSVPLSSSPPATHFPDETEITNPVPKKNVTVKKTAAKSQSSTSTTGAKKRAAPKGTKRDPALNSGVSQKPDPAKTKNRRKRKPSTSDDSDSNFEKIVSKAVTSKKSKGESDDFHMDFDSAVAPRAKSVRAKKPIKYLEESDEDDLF

For `CN(C)CCCCn1c(N)c(C#N)c2nc(C#N)c(C#N)nc21`, the results for the half-maximal inhibitory concentration (IC50) in test [1] and in [3] were greater than 50 µM and 12.9 µM, respectively. Besides, the inhibition result in test [2] was “inactive”.
With `CCN(CC)CCCCn1c(N)c(-c2nc3cc(Cl)ccc3[nH]2)c2nc(C#N)c(C#N)nc21`, the IC50 in test [4] was 3.86 µM; in test [6], 0.72 µM; in test [7] it was 2.27 µM; in [8], 2.84 µM; in test [9], 1.77 µM; in test [1] it was 3.64 µM. Besides, the IC50 in test [3] amounted to 0.82 µM; in [10], 1.27 µM. For the same molecule, in test [5], the “Ratio IC50” value came out at 2.2. Besides, in [2], the inhibition result was “Active”.
For `N#Cc1nc2c(-c3nc4ccccc4[nH]3)c(N)n(CCCO)c2nc1C#N`, the 50% inhibitory concentration (IC50) in [4], in test [6], in [7], in [8], in [9] and in test [1] was greater than 50 µM in each case. For the same molecule, the IC50 in test [3] and in test [10] was greater than 50 µM throughout. Further, the inhibition result in test [11] and in test [2] was “inactive” each time.
On to `CCN(CC)CCCn1c(N)c(-c2nc3cc(Cl)ccc3[nH]2)c2nc(C#N)c(C#N)nc21`, for which the IC50 in test [4] was 8.42 µM; in test [6] it was 1.62 µM; in test [7], greater than 50 µM; in [8], 23.2 µM; in [9] it was 2.46 µM; in [1], 24.4 µM. The results for the IC50 in test [3] and in [10] were 3.47 µM and 4.83 µM, respectively. Besides, the “Ratio IC50” value in test [5] is 0.7. Also, the inhibition result in [2] was “Active”.
For the molecule `N#Cc1nc2c(-c3nc4ccccc4[nH]3)c(N)n(CCc3cc4ccccc4[nH]3)c2nc1C#N`, the half-maximal inhibitory concentration (IC50) in test [4], in [6], in test [7], in [8], in test [9] and in test [1] was greater than 50 µM in each case. Further, the half-inhibitory concentration (IC50) in test [3] and in [10] was greater than 50 µM in each case. Besides, the inhibition result in [11] and in test [2] was “inactive” throughout.
Take `CN(C)CCn1c(N)c(-c2nc3cc(Cl)ccc3[nH]2)c2nc(C#N)c(C#N)nc21`: the half-maximal inhibitory concentration (IC50) in test [4] was greater than 50 µM; in test [6], 11.8 µM; in [7], greater than 50 µM; in test [8], greater than 50 µM; in test [9] it was greater than 50 µM; in test [1], greater than 50 µM. For the same molecule, the IC50 was greater than 50 µM in test [3] and 11.3 µM in test [10]. Moreover, in test [2], the inhibition entry is “inactive”.
`CN(C)CCCn1c(N)c(-c2nc3cc(Cl)ccc3[nH]2)c2nc(C#N)c(C#N)nc21`: the half-inhibitory concentration (IC50) in [4] is 11.7 µM; in test [6], 3.11 µM; in test [7], greater than 50 µM; in [8] it was 28.1 µM; in test [9], 5.31 µM; in test [1] it was 16.5 µM. In addition, the figures for the IC50 in test [3] and in [10] were 2.93 µM and 10.7 µM, respectively. The “Ratio IC50” value in test [5] is reported as 1.8. Moreover, the inhibition result in [2] is “Active”.
`N#Cc1nc2c(-c3nc4ccccc4[nH]3)c(N)n(CCN3CCCC3)c2nc1C#N`: the IC50 in [4] was 18.3 µM; in test [6], greater than 50 µM; in test [7], greater than 50 µM; in test [8], greater than 50 µM; in test [9], greater than 50 µM; in [1], greater than 50 µM. Moreover, the IC50 in test [3] worked out at 4.76 µM; in [10], 6.48 µM. The inhibition result in [11] and in [2] was “inactive” each time.
For `CCn1c(N)c(-c2nc3ccccc3[nH]2)c2nc(C#N)c(C#N)nc21`, the IC50 in test [4], in test [6], in test [7], in [8], in [9] and in test [1] was greater than 50 µM each time. Besides, the IC50 in test [3] and in [10] was greater than 50 µM each time. For the same molecule, the inhibition entry in test [11] and in [2] was “inactive” in each case.
Take `CCCn1c(N)c(-c2nc3ccccc3[nH]2)c2nc(C#N)c(C#N)nc21`: the IC50 in [4] is greater than 50 µM; in [6], greater than 50 µM; in test [7], 1.97 µM; in [8], greater than 50 µM; in test [9] it was greater than 50 µM; in test [1], greater than 50 µM. Further, the IC50 in [3] was 45.2 µM; in test [10] it was greater than 50 µM. The inhibition result in test [11] and in test [2] was “inactive” each time.
As for `N#Cc1nc2c(-c3nc4ccccc4[nH]3)c(N)n(CCCNc3ccccc3)c2nc1C#N`, the 50% inhibitory concentration (IC50) in [1] was found to be 26.3 µM; in test [3], 6.92 µM.
Regarding `N#Cc1nc2c(-c3nc4ccccc4o3)c(N)n(CCCN3CCCCC3)c2nc1C#N`, the 50% inhibitory concentration (IC50) in [4] amounted to 19.2 µM; in [6], 3.19 µM; in test [7] it was 8.67 µM; in [8], 32.2 µM; in [9] it was 5.45 µM; in [1] it was 12.2 µM. For the same molecule, the figures for the IC50 in test [3] and in [10] were 3.82 µM and greater than 50 µM, respectively. In test [5], the “Ratio IC50” value came out at 1.4. For the same molecule, the inhibition entry in test [2] was “inactive”.
Regarding `CCN(CC)CCn1c(N)c(-c2nc3ccccc3n2C)c2nc(C#N)c(C#N)nc21`, the half-maximal inhibitory concentration (IC50) in test [4] was 25.4 µM; in test [6], 2.08 µM; in test [7], greater than 50 µM; in [8] it was greater than 50 µM; in test [9] it was 3.25 µM; in test [1], greater than 50 µM. Also, the IC50 in test [3] was 8.8 µM; in test [10] it was greater than 50 µM. The “Ratio IC50” value in test [5] is on record as 0.4. Also, the inhibition entry in [2] is “inactive”.
For `CCN(CC)CCn1c(N)c(-c2nc3cc(Cl)ccc3[nH]2)c2nc(C#N)c(C#N)nc21`, the IC50 was greater than 50 µM in [4]; 31.5 µM in test [6]; greater than 50 µM in test [7]; greater than 50 µM in test [8]; 9.29 µM in test [9]; greater than 50 µM in [1]. The concentration for half-maximal inhibition (IC50) in test [3] and in test [10] was greater than 50 µM in each case. Besides, the inhibition result in [2] is “inactive”.
Regarding `CN(C)CCCCCn1c(N)c(-c2nc3ccccc3[nH]2)c2nc(C#N)c(C#N)nc21`, the IC50 was determined as 10.8 µM in test [1] and 3.42 µM in test [3].
In the case of `N#Cc1nc2c(-c3nc4ccccc4[nH]3)c(N)n(CCc3ccccc3)c2nc1C#N`, the half-maximal inhibitory concentration (IC50) was greater than 50 µM in [4]; 15.4 µM in test [6]; greater than 50 µM in test [7]; greater than 50 µM in test [8]; greater than 50 µM in [9]; greater than 50 µM in [1]. In addition, the IC50 in test [3] and in [10] was greater than 50 µM each time. In test [2], the inhibition entry was “inactive”.
Turning to `CN(C)CCn1c(N)c(-c2nc3ccccc3n2C)c2nc(C#N)c(C#N)nc21`, the concentration for half-maximal inhibition (IC50) in test [4] was greater than 50 µM; in test [6], 46.5 µM; in test [7] it was greater than 50 µM; in test [8], greater than 50 µM; in [9] it was 4.68 µM; in test [1], greater than 50 µM. Moreover, the IC50 in test [3] and in test [10] was greater than 50 µM throughout. For the same molecule, the inhibition entry in test [2] is “inactive”.
Turning to `CN(C)CCCCn1c(N)c(-c2nc3cc(Cl)ccc3[nH]2)c2nc(C#N)c(C#N)nc21`, the IC50 in test [4] turned out to be 4.73 µM; in [6], 0.95 µM; in [7], 12.1 µM; in [8] it was 3.28 µM; in test [9], 0.58 µM; in test [1], 3.12 µM. Besides, the results for the half-inhibitory concentration (IC50) in [3] and in test [10] were 1.48 µM and 1.93 µM, respectively. Also, the “Ratio IC50” value in test [5] is on record as 0.4. Moreover, in [2], the inhibition entry was “Active”.

The record behind these values is ChEMBL document CHEMBL3758120, “Synthesis and Mechanism Studies of 1,3-Benzoazolyl Substituted Pyrrolo[2,3-b]pyrazine Derivatives as Nonintercalative Topoisomerase II Catalytic Inhibitors” (J Med Chem, 2016).
